Assay results: ChEMBL document CHEMBL1649392, “Synthesis of substituted 3-amino-N-phenyl-1H-indazole-1-carboxamides endowed with antiproliferative activity” (Eur J Med Chem, 2011)

Legend:
Format in all cases: functional
ACHN = test: Antiproliferative activity against human ACHN cells after 48 hrs by sulforhodamine B assay; conditions: read-out: LC50 (the source's name)
Outline: (§1)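 NCI 60-cell-line panel covering nine cancer types (leukemia, non-small cell lung, colon, CNS, melanoma, ovarian, renal, prostate, breast). Compounds were first tested at a single dose, then in a five-dose screen (series starting 0.01, 0.1 …) if they met NCI threshold criteria. Reported per line: GI50 (molar concentration inhibiting 50% net growth), TGI (total growth inhibition) and LC50 (50% net cell death).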

OVCAR-8 = test: Antiproliferative activity against human OVCAR8 cells after 48 hrs by sulforhodamine B assay; conditions: OVCAR-8, 48 h; outline: as §1
SN12C = test: Antiproliferative activity against human SN12C cells after 48 hrs by sulforhodamine B assay; outline: as §1
SNB-75 = test: Antiproliferative activity against human SNB75 cells after 48 hrs by sulforhodamine B assay; conditions: SNB-75, 48 h; outline: as §1
CAKI-1 = test: Antiproliferative activity against human Caki1 cells after 48 hrs by sulforhodamine B assay; conditions: CAKI-1, 48 h; outline: as §1
COLO 205 = test: Antiproliferative activity against human COLO205 cells after 48 hrs by sulforhodamine B assay; conditions: COLO 205, 48 h; outline: as §1
UACC-257 = test: Antiproliferative activity against human UACC257 cells after 48 hrs by sulforhodamine B assay; conditions: UACC-257, 48 h
Outline: (§2)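 NCI 60-cell-line panel screen: single dose 10 µM first, then 5-dose testing (0.01, 0.1, … molar series). For each line, GI50 is the molar concentration giving 50% inhibition of net cell growth, TGI gives total inhibition of net growth, and LC50 gives 50% net cell death. Method follows the NCI DTP protocol.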

NCI-H522 = test: Antiproliferative activity against human NCI-H522 cells after 48 hrs by sulforhodamine B assay; conditions: NCI-H522, 48 h; outline: as §1
RXF 393 = test: Antiproliferative activity against human RXF393 cells after 48 hrs by sulforhodamine B assay; conditions: RXF 393, 48 h; outline: as §1
SW-620 = test: Antiproliferative activity against human SW620 cells after 48 hrs by sulforhodamine B assay; conditions: SW-620, 48 h; outline: as §2
SNB-19 = test: Antiproliferative activity against human SNB19 cells after 48 hrs by sulforhodamine B assay; conditions: SNB-19, 48 h; outline: as §1
OVCAR-5 = test: Antiproliferative activity against human OVCAR5 cells after 48 hrs by sulforhodamine B assay; conditions: OVCAR-5, 48 h; outline: as §1
K562 = test: Antiproliferative activity against human K562 cells after 48 hrs by sulforhodamine B assay; conditions: K562, 48 h; outline: as §1
KM12 = test: Antiproliferative activity against human KM12 cells after 48 hrs by sulforhodamine B assay; conditions: KM12, 48 h; outline: as §1
A549 = test: Antiproliferative activity against human A549 cells after 48 hrs by sulforhodamine B assay; conditions: A549, 48 h; outline: as §1
OVCAR-3 = test: Antiproliferative activity against human OVCAR3 cells after 48 hrs by sulforhodamine B assay; conditions: OVCAR-3, 48 h; outline: as §1
OVCAR-4 = test: Antiproliferative activity against human OVCAR4 cells after 48 hrs by sulforhodamine B assay; conditions: OVCAR-4, 48 h; outline: as §1
MOLT-4 = test: Antiproliferative activity against human MOLT4 cells after 48 hrs by sulforhodamine B assay; conditions: MOLT-4, 48 h, read-out: LC50 (the source's name); outline: as §1
HCC 2998 = test: Antiproliferative activity against human HCC2998 cells after 48 hrs by sulforhodamine B assay; conditions: HCC 2998, 48 h; outline: as §1
[1] = Antiproliferative activity against human Hs 578T cells after 48 hrs by sulforhodamine B assay; outline: as §1
SF-268 = test: Antiproliferative activity against human SF268 cells after 48 hrs by sulforhodamine B assay; conditions: SF-268, 48 h; outline: as §1
SK-OV-3 = test: Antiproliferative activity against human SKOV3 cells after 48 hrs by sulforhodamine B assay; conditions: SK-OV-3, 48 h; outline: as §1
HOP-92 = test: Antiproliferative activity against human HOP92 cells after 48 hrs by sulforhodamine B assay; conditions: HOP-92, 48 h; outline: as §1
EKVX = test: Antiproliferative activity against human EKVX cells after 48 hrs by sulforhodamine B assay; outline: as §1
UO-31 = test: Antiproliferative activity against human UO31 cells after 48 hrs by sulforhodamine B assay; conditions: UO-31, 48 h; outline: as §2
NCI-H322M = test: Antiproliferative activity against human NCI-H322M cells after 48 hrs by sulforhodamine B assay; outline: as §1
IGROV-1 = test: Antiproliferative activity against human IGROV1 cells after 48 hrs by sulforhodamine B assay; conditions: IGROV-1, 48 h; outline: as §1
SK-MEL-28 = test: Antiproliferative activity against human SK-MEL-28 cells after 48 hrs by sulforhodamine B assay; conditions: SK-MEL-28, 48 h; outline: as §1
HCT-116 = test: Antiproliferative activity against human HCT116 cells after 48 hrs by sulforhodamine B assay; conditions: HCT-116, 48 h; outline: as §1
HCT-15 = test: Antiproliferative activity against human HCT15 cells after 48 hrs by sulforhodamine B assay; conditions: HCT-15, 48 h; outline: as §1
UACC-62 = test: Antiproliferative activity against human UACC62 cells after 48 hrs by sulforhodamine B assay; conditions: UACC-62, 48 h; outline: as §2
[2] = read-out: LC50 (the source's name)

Nc1nn(C(=O)Nc2ccc(Cc3ccccc3)cc2)c2ccccc12
CC50 (ACHN): > 100 µM
TGI (OVCAR-8): 63.9 µM
CC50 (OVCAR-8; [2]): > 100 µM
TGI (SN12C): 28 µM
CC50 (SN12C; [2]): 60.6 µM
GI50 (SNB-75): 17 µM
LC50 (concentration causing 50% net cell death) (SNB-75): > 100 µM
TGI (SNB-75): 47.4 µM
TGI (CAKI-1): 58 µM
CC50 (CAKI-1; [2]): > 100 µM
LC50 (concentration causing 50% net cell death) (COLO 205): > 100 µM
TGI (COLO 205): 37.7 µM
GI50 (UACC-257): 10 µM
TGI (UACC-257): 50.9 µM
CC50 (UACC-257; [2]): > 100 µM
GI50 (NCI-H522): 2.9 µM
LC50 (concentration causing 50% net cell death) (NCI-H522): > 100 µM
TGI (NCI-H522): > 100 µM
TGI (RXF 393): 58.2 µM
CC50 (RXF 393; [2]): > 100 µM
TGI (SW-620): 41.5 µM
CC50 (SW-620; [2]): > 100 µM
TGI (SNB-19): > 100 µM
CC50 (SNB-19; [2]): > 100 µM
TGI (OVCAR-5): > 100 µM
CC50 (OVCAR-5; [2]): > 100 µM
GI50 (K562): 1.2 µM
LC50 (concentration causing 50% net cell death) (K562): > 100 µM
TGI (KM12): > 100 µM
CC50 (KM12; [2]): > 100 µM
TGI (A549): 48.6 µM
CC50 (A549; [2]): > 100 µM
TGI (OVCAR-3): 63.1 µM
CC50 (OVCAR-3; [2]): > 100 µM
TGI (OVCAR-4): 40.4 µM
CC50 (OVCAR-4; [2]): > 100 µM
CC50 (MOLT-4): > 100 µM
TGI (HCC 2998): 35.9 µM
CC50 (HCC 2998; [2]): > 100 µM
TGI [1]: 71.8 µM
CC50 [1, 2]: > 100 µM
TGI (SF-268): 32.3 µM
CC50 (SF-268; [2]): > 100 µM
TGI (SK-OV-3): > 100 µM
CC50 (SK-OV-3; [2]): > 100 µM
LC50 (HOP-92): > 100 µM
TGI (HOP-92): 42.6 µM
TGI (EKVX): 92 µM
CC50 (EKVX; [2]): > 100 µM
TGI (UO-31): > 100 µM
CC50 (UO-31; [2]): > 100 µM
TGI (NCI-H322M): > 100 µM
CC50 (NCI-H322M; [2]): > 100 µM
TGI (IGROV-1): 48.8 µM
CC50 (IGROV-1; [2]): > 100 µM
TGI (SK-MEL-28): > 100 µM
CC50 (SK-MEL-28; [2]): > 100 µM
LC50 (concentration causing 50% net cell death) (HCT-116): > 100 µM
TGI (HCT-116): > 100 µM
LC50 (concentration causing 50% net cell death) (HCT-15): > 100 µM
TGI (HCT-15): > 100 µM
TGI (UACC-62): > 100 µM
CC50 (UACC-62; [2]): > 100 µM
